Consider 21 molecules from ChEMBL document CHEMBL3112476, “Inhibition of IκB kinase-β and IκB kinase-α by heterocyclic adamantyl arotinoids” (Bioorg Med Chem, 2014).

Test [1] deals with T1, Retinoic acid receptor alpha (Homo sapiens) (UniProt P10276).
T1 sequence (whole entry): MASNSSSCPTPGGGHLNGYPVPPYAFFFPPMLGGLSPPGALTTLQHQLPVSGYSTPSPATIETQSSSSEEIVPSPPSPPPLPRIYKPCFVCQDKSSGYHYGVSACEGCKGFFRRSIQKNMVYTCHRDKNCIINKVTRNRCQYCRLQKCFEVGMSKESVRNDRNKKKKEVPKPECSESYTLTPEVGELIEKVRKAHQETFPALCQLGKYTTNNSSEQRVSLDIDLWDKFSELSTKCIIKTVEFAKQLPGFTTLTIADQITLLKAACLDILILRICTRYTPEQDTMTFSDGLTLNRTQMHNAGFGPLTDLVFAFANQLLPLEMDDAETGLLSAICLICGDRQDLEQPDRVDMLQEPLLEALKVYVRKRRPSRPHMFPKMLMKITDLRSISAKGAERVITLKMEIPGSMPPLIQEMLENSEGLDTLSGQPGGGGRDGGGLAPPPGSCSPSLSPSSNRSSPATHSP
As to the kind of experiment: Agonist activity at Gal4-fused RARalpha (unknown origin) transfected in HEK293 cells assessed as induction of transcriptional activity at 4 uM after 6 hrs by luciferase/beta-galactosidase reporter gene assay relative to control. It is filed as cell-based. A digest of the protocol:
(§1)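 Gal4-RARα or Gal4-RXRα (10 ng) plus 2 ng β-galactosidase vector, calcium phosphate transfection into HEK-293 cells carrying a 5×UAS luciferase reporter. After 16 h, cells were washed and given 5% charcoal-treated FBS medium, then rested 2 h. Stimulation was with 4 µM compound or 0.1% DMSO; controls were 1 µM atRA (RARα) or 1 µM CD3254 (RXRα). Harvest was at 6 h (RARα) or 24 h (RXRα). Luciferase/β-gal ratio was expressed as fold over unstimulated cells. Data: 2 experiments, triplicate.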
For orientation: In a reporter assay the amount or activity of a reporter protein is the signal.

Test [2] concerns the target T2, Inhibitor of nuclear factor kappa-B kinase subunit beta (Homo sapiens) (UniProt O14920).
T2 sequence (whole entry): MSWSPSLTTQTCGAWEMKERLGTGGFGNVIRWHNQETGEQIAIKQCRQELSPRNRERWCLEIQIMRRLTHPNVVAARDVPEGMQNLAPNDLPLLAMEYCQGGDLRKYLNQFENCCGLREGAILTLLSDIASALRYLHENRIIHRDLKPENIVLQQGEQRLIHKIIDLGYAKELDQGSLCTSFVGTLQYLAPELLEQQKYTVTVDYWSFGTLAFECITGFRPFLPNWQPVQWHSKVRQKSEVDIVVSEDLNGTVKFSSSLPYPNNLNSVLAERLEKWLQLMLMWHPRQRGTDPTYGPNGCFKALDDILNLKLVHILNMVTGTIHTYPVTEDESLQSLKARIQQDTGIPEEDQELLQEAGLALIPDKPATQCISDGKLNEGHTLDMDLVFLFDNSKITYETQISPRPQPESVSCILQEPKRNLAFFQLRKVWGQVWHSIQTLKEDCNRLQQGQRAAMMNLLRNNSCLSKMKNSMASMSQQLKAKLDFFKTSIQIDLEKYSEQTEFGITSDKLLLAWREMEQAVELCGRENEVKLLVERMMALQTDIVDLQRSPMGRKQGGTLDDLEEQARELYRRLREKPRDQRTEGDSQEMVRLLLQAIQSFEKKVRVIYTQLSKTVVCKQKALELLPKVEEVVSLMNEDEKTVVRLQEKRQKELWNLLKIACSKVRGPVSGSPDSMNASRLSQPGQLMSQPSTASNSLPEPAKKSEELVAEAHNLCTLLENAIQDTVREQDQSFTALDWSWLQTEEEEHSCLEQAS
As to the kind of experiment: Inhibition of recombinant IKKbeta (unknown origin) using ulight-IkappaomegaBalpha as substrate at 20 uM after 1 hr by LANCE ultra TR-FRET assay relative to control. In general terms: TR-FRET usually uses a lanthanide donor and a delayed reading to cut background.

The nature of test [3]: Cytotoxicity against human Jurkat T cells assessed as cell viability after 24 hrs by CellTiter-Glo assay. The format is functional, cell-based. A digest of the protocol: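 Jurkat cells were seeded the day before treatment in RPMI with 0.5% FBS (10,000 cells/well). They were treated in triplicate across an 8-point dose series starting at 10 µM, with DMSO ≤0.1% as solvent control. ATP was measured by CellTiter-Glo luminescence after 24 h; a time-0 reading separated cytostatic from cytotoxic effects. IC50 was fitted from the curve.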
For orientation: ATP-based viability assays read luminescence as a measure of living cells.

For test [4], the target named is T3, Inhibitor of nuclear factor kappa-B kinase subunit beta (Homo sapiens, UniProt O14920).
T3 sequence (O14920 whole entry): T2 sequence (whole entry)
Put plainly: Inhibition of recombinant IKKbeta (unknown origin) using ulight-IkappaomegaBalpha as substrate after 1 hr by LANCE ultra TR-FRET assay.

The target in test [5] is T4, Retinoic acid receptor RXR-alpha (Homo sapiens) (UniProt P19793).
T4 sequence (whole entry): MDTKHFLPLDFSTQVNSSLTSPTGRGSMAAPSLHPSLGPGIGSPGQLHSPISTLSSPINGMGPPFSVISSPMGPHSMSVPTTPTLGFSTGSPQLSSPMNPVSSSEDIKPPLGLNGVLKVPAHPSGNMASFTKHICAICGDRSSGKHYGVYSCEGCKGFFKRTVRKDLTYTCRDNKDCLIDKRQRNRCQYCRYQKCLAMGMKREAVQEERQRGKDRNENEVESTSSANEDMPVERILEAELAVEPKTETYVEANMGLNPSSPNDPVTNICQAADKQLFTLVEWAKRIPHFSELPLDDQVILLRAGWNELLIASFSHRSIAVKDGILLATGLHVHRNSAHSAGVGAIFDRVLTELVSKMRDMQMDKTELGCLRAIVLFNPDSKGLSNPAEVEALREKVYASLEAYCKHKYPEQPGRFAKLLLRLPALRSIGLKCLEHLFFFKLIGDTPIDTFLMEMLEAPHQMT
Put plainly: Agonist activity at recombinant GST-tagged RXRalpha LBD (unknown origin) assessed as induction of fluorescein labeled D22 coactivator recruitment after 4 hrs by TR-FRET assay. A digest of the protocol:
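5 nM GST-RXRα LBD was incubated with 150 nM fluorescein-D22 peptide at room temperature in Hepes pH 7.4 binding buffer (≤1% DMSO), with 2 nM Tb-anti-GST antibody. The 520/495 nm TR-FRET ratio was read after 4 h and reported as Delta F% relative to samples lacking receptor.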

Test [6] deals with T4, Retinoic acid receptor RXR-alpha (Homo sapiens). Put plainly: Agonist activity at recombinant GST-tagged RXRalpha LBD (unknown origin) assessed as induction of biotinylated SRC-1-676-700 coactivator recruitment after 4 hrs by TR-FRET assay. An outline of the steps:
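5 nM GST-RXRα LBD was incubated with 150 nM biotin-SRC-1 676-700 peptide at room temperature in binding buffer (25 mM Hepes pH 7.4, 100 mM NaCl, 0.025% BSA, 5% glycerol, 0.005% Tween-20, 2.5 mM DTT; ≤1% DMSO). Detection used 2 nM Eu-anti-GST plus 37.5 nM streptavidin-allophycocyanin. The 665/615 nm ratio was read at 4 h and expressed as Delta F% versus no-receptor control.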

Test [7] shares this target. Put plainly: Agonist activity at Gal4-fused RXRalpha (unknown origin) transfected in HEK293 cells assessed as induction of transcriptional activity at 4 uM after 24 hrs by luciferase/beta-galactosidase reporter gene assay relative to CD3254. It is filed as cell-based. An outline of the steps:
as §1

Molecules are shown by their SMILES.

For `COCCOCOc1ccc(-c2ncc(-c3ccc(C(=O)O)cc3)nc2OC)cc1C12CC3CC(CC(C3)C1)C2`, the fold change (FC) in test [1] was 1.1. In addition, the inhibition (as a rule, how much of the control response was suppressed) in test [2] worked out at 25.4%.

`Cc1cc(O)c(C23CC4CC(CC(C4)C2)C3)cc1-c1ccc(CC(=O)O)cc1Cl`: the concentration for half-maximal inhibition (IC50) (commonly the midpoint of a concentration-inhibition curve) in test [3] is 3.98 µM. Moreover, the inhibition in test [2] is 4.9%.

Regarding `CC(=O)NCCCOc1cc(/C=C/C(=O)O)ccc1-c1cc(C23CC4CC(CC(C4)C2)C3)c(O)cc1C`, in test [3], the IC50 came to 2.61 µM. Moreover, the inhibition in test [2] turned out to be 0%.

On to `O=C(O)c1ccc(-c2cnc(-c3ccc(O)c(C45CC6CC(CC(C6)C4)C5)c3)s2)cc1`, for which the IC50 in test [4] is 3.37 µM; in test [3], 2.24 µM. For the same molecule, the inhibition in test [2] turned out to be 94.1%.

Consider `COc1nc(-c2ccc(C(=O)O)cc2)cnc1-c1ccc(O)c(C23CC4CC(CC(C4)C2)C3)c1`, for which the fold change (FC) in test [1] was 1.9. Moreover, the IC50 turned out to be 7.81 µM in test [4] and 3.13 µM in test [3]. For the same molecule, the inhibition in test [2] stood at 83.9%.

On to `COCCOCOc1ccc(-c2ncc(/C=C/C(=O)O)nc2OC)cc1C12CC3CC(CC(C3)C1)C2`, for which, in test [1], the fold change (FC) was found to be 1.1. Moreover, in test [2], the inhibition came out at 1.6%.

Take `Cc1cc(O)c(C23CC4CC(CC(C4)C2)C3)cc1-c1ncc(-c2ccc(C(=O)O)cc2)s1`: the IC50 in test [4] turned out to be 4.78 µM; in test [3] it was 4.4 µM. Also, the inhibition in test [2] came to 95%.

With `COCCOCOc1cc(C)c(-c2ccc3cc(C(=O)O)ccc3c2Cl)cc1C12CC3CC(CC(C3)C1)C2`, the Activity result in test [5] and in test [6] was “Dose-dependent effect” throughout. The IC50 in test [4] was 7.06 µM; in test [3], 5.62 µM. In test [2], the inhibition amounted to 79.2%.

For the molecule `COCCOCOc1ccc(-c2ncc(-c3ccc(C(=O)O)cc3)s2)cc1C12CC3CC(CC(C3)C1)C2`, the fold change (FC) in test [1] worked out at 1.2. For the same molecule, in test [7], the max activation amounted to 21%. Further, the IC50 in test [4] stood at 5.16 µM. The inhibition in test [2] was found to be 89.3%.

Take `COCCOCOc1ccc(-c2ncc(/C=C/C(=O)O)s2)cc1C12CC3CC(CC(C3)C1)C2`: the fold change (FC) in test [1] was found to be 1. The inhibition in test [2] was determined as 1.9%.

In the case of `COCCOCOc1cc(C)c(-c2ncc(/C=C/C(=O)O)s2)cc1C12CC3CC(CC(C3)C1)C2`, the fold change (FC) in test [1] amounted to 1.9. Also, the inhibition in test [2] amounted to 12.2%.

Take `COCCOCOc1cc(C)c(-c2ncc(-c3ccc(C(=O)O)cc3)s2)cc1C12CC3CC(CC(C3)C1)C2`: the figures for the IC50 in test [4] and in test [3] were 4.43 µM and 5.71 µM, respectively. For the same molecule, the inhibition in test [2] worked out at 87.7%.

For the molecule `COCCOCOc1cc(C)c(-c2ccc(CC(=O)O)cc2Cl)cc1C12CC3CC(CC(C3)C1)C2`, the Activity result in test [5] and in test [6] was “Dose-dependent effect” in each case. The fold change (FC) in test [1] amounted to 1.3. Moreover, the inhibition in test [2] turned out to be 39.8%.

On to `Cc1cc(O)c(C23CC4CC(CC(C4)C2)C3)cc1-c1ncc(/C=C/C(=O)O)s1`, for which the fold change (FC) in test [1] turned out to be 1. Besides, in test [2], the inhibition was 26.2%.

Regarding `COc1nc(/C=C/C(=O)O)cnc1-c1ccc(O)c(C23CC4CC(CC(C4)C2)C3)c1`, in test [3], the IC50 came out at 5.01 µM. Also, in test [2], the inhibition came out at 8.2%.

With `Cc1cc(O)c(C23CC4CC(CC(C4)C2)C3)cc1-c1ccc(/C=C/C(=O)O)cc1Cl`, the Activity result in test [5] and in test [6] was “Dose-dependent effect” throughout. Also, the IC50 in test [3] is 4.04 µM. In test [2], the inhibition came out at 4.9%.

As for `COCCOCOc1cc(C)c(-c2ccc(/C=C/C(=O)O)cc2Cl)cc1C12CC3CC(CC(C3)C1)C2`, the Activity result in test [5] and in test [6] was “Dose-dependent effect” in each case. Besides, the fold change (FC) in test [1] is 1.8. In addition, in test [2], the inhibition was determined as 4.3%.

On to `COc1nc(/C=C/C(=O)O)cnc1-c1cc(C23CC4CC(CC(C4)C2)C3)c(O)cc1C`, for which the IC50 in test [3] was 5.38 µM. In addition, in test [2], the inhibition was 7.3%.

In the case of `Cc1cc(O)c(C23CC4CC(CC(C4)C2)C3)cc1-c1ccc2cc(C(=O)O)ccc2c1Cl`, the results for the IC50 in test [4] and in test [3] were 4.75 µM and 2.19 µM, respectively. Besides, in test [2], the inhibition came to 96.4%.

`O=C(O)/C=C/c1cnc(-c2ccc(O)c(C34CC5CC(CC(C5)C3)C4)c2)s1`: the fold change (FC) in test [1] amounted to 1.1. In test [2], the inhibition was 5%.

In the case of `COCCOCOc1cc(C)c(-c2ncc(/C=C/C(=O)O)nc2OC)cc1C12CC3CC(CC(C3)C1)C2`, in test [1], the fold change (FC) turned out to be 0.8. Also, in test [2], the inhibition was determined as 3.8%.
